Reference: ChEMBL document CHEMBL4138113, “Novel propanamides as fatty acid amide hydrolase inhibitors” (Eur J Med Chem, 2017)

Target: T1, Fatty-acid amide hydrolase 1 (Rattus norvegicus, UniProt P97612)
T1 sequence (P97612 whole entry): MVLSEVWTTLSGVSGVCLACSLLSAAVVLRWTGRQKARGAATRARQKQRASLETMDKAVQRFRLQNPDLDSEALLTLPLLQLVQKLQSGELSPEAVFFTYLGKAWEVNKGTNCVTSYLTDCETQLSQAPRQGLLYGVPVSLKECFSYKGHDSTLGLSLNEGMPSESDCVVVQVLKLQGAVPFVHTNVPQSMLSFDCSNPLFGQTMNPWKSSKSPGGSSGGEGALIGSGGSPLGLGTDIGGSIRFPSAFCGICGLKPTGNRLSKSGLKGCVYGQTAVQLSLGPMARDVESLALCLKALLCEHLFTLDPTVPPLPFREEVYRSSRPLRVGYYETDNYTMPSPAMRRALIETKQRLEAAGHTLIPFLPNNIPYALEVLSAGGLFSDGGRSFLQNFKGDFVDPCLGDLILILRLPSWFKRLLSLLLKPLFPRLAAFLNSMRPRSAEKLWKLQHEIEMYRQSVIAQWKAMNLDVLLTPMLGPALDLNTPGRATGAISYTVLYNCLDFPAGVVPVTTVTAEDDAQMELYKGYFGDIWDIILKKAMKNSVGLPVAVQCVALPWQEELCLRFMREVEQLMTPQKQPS
Experiment: Inhibition of rat brain FAAH using [3H]AEA as substrate
Summary of the method: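 Brains (minus cerebella) of adult Wistar or Sprague-Dawley rats homogenized in HEPES/MgCl2 pH 7.0, washed by repeated centrifugation, preincubated 15 min at 37 °C, resuspended in Tris-HCl/EDTA/MgCl2 pH 7.4. 1 µg protein per assay mixed on ice with inhibitor, then 0.5 µM [3H]AEA with fatty acid-free BSA, 10 min at 37 °C. Charcoal/HCl stop, supernatant counted. At least five half-log concentrations, at least 3 experiments.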

`CCCCC/C=C\C/C=C\C/C=C\C/C=C\CCCC(=O)NCCc1c[nH]c2ccc(O)cc12` gave an IC50 of 1200 nM.
